Bioassay records (PubChem)
In the library only some 3.8% were active in any assay of this set; here they are far more common.
MPTP block: permeability transition pore inhibition | 360,000 tested, 1.4% active | isolated mouse mitochondria, Ca2+ swelling absorbance, 30 min | inhibition, % at 10 µM | AID 602449;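 active = inhibition of 50% or more, scaled per plate between neutral and stimulator controls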;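 note: 0% = DMSO wells given calcium and 100% = 1 mM EGTA wells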
rCAG RNA binder: molecules binding r(CAG) RNA repeats; inhibition, % at 3 µM; r(CAG) RNA repeat, TO-PRO-1 dye displacement fluorescence; 370,000 tested, 1.3% active;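 active = inhibition above the plate cutoff, the mean of all test compounds on that plate plus 3 SD, cut at about 35% in these data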;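 note: 0% = DMSO alone and 100% = 100 µM mitoxantrone as full dye displacement; higher means more dye released from RNA so lower well fluorescence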
T cell HTS: modulates CD8 T cell binding to vesicles; 2C CD8+ T cell-vesicle binding, flow cytometry; hits give low values; response (vesicle binding), % at 7 µM; 330,000 tested, 0.068% active;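 active = response, share of CD8 T cells binding vesicles, and their 90th percentile fluorescence all below set limits, cut at about 80% in these data, passing the limit was not always enough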;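 note: values below 100% mean blocked vesicle binding to the CD8+ T cells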
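Benchmarks: naked versus QL9-loaded vesicles / Assay system: purified 2C TCR transgenic mouse naive CD8+ T cells / Technique: high-throughput flow cytometry with anti-B7-1 and anti-CD8 staining / Timing: Cell–vesicle co-incubation 1.5 h at 37 °C, staining 20 min on ice / Read-out: percent CD8+ FL2 mean versus row control / Probe or stimulus: QL9-loaded Drosophila micro-vesicles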
V-ATPase pH: yeast V-ATPase proton transport regulation by pHLuorin | S. cerevisiae, pHLuorin cytosolic pH fluorescence | response, % at 10 µM | 350,000 tested, 0.37% active | AID 504577; in the data active = response mostly above about 7.3%, no sharp cut-off; inactive = mostly below about 5.4%; note: actives read high
Beta2AR agonist: activates human beta-2 adrenergic receptor causing internalization. P07550. Am2.2-beta2AR cells, FAP receptor internalization, flow cytometry. response, % (concentration not given with the values). 340,000 tested, 0.43% active. AID 504454;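 active = response above a set limit, near 3 SD of response in nonfluorescent compounds, cut at about 42% in these data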
Target sequence (P07550 whole entry, looked up): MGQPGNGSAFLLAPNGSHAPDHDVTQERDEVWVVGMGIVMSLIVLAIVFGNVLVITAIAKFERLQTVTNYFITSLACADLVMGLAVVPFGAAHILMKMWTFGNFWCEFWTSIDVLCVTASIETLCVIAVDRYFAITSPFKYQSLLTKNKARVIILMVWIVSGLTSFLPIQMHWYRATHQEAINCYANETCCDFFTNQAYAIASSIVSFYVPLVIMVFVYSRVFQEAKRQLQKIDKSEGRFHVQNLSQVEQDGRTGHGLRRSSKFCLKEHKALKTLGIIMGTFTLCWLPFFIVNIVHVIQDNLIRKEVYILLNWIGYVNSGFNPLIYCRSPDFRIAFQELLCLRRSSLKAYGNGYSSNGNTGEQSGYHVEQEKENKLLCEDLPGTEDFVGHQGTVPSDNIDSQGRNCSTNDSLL
Exocytosis inh: blocks lytic granule exocytosis; TALL-104 LAMP-1 surface exposure, flow cytometry; cells stimulated with thapsigargin and PMA; inhibition, % at 10 µM; 360,000 tested, 0.66% active; AID 651702;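 active = inhibition above about 55%, limit read from the data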
MPTP counter: mitochondrial membrane potential, counter-screen. shares compounds with MPTP block. isolated mitochondria, Rhodamine 123 fluorescence. inhibition, % at 10 µM. 5,000 tested, 78% active. AID 624504; in the data active = inhibition above about 22%;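 note: 0% = DMSO vehicle and 100% = positive control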
The depositor's hits bear a star; . = not tested or not shown.

SMILES	MPTP block	rCAG RNA binder	T cell HTS	V-ATPase pH	Beta2AR agonist	Exocytosis inh	MPTP counter
Cc1ncc(CO)c(/C=N/NC(=S)Nc2cccc(Cl)c2)c1O	78*	.	758	1	-3	-5	79*
CC(=O)c1ccc2c(c1)N(CCCN1CCC(CCO)CC1)c1ccccc1S2	0	0	968	-6	7	26	.
CC1CCC(NC(=O)c2cc3ccccc3cc2O)CC1 (configuration not stated)	87*	16	395	5	2	-12	94*
O=C(NC(=S)NCCO)c1sc2ccccc2c1Cl	2	5	138	-2	-10	-4	.
CCOC(=O)c1ccc(NC(=O)Nc2ccc3c(c2)OCCO3)cc1	74*	13	256	-2	4	3	78*
Cc1cc(C(F)(F)F)c(C#N)c(SCC(=O)Nc2nc3ccccc3s2)n1	63*	0	317	0	-40	3	74*
O=C(NCC1CCCO1)c1cc2ccccc2cc1O (configuration not stated)	-1	6	325	-4	11	2	.
CCOC(=O)c1sc(NC(=O)c2cccc(S(=O)(=O)N3CCc4ccccc43)c2)c(C#N)c1C	91*	26	128	1	26	10	86*
O=C(NCc1cccnc1)c1ccc(-c2ccc(F)c(F)c2)c2ccoc12	92*	1	.	.	.	12	84*
c1ccc(CC(Nc2cccnc2)c2ccccc2)cc1 (configuration not stated)	.	-1	.	.	.	.	.
OC(CNC1CCCC1)COc1ccc(-c2ccccc2)cc1 (configuration not stated)	2	10	311	1	17	-3	.
C=C(C)c1cccc(C(C)(C)NC(=O)Nc2ccc(C(C)=O)cc2)c1	82*	8	158	0	4	-2	83*
C=CCNC(=O)Nc1ccc2c(c1)[C@]1(CC(=O)N(CC(C)C)C1c1ccccc1)C(=O)N2C (some centres not stated)	.	0	.	.	.	.	.
